{
  "source": "ChEMBL document CHEMBL4043073",
  "about": "“Boronic Acid Modifications Enhance the Anti-Influenza A Virus Activities of Novel Quindoline Derivatives” (J Med Chem, 2017)",
  "key": {"[1]": {"test_system": "A549", "assay": "Cytotoxicity against human A549 cells at 20 uM after 48 hrs by resazurin based fluorescence method", "type": "cell-based", "conditions": "a549, 48 h", "in_short": "(§1)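 Confluent MDCK, A549 or H1299 cells exposed in triplicate to compound for 48 h at 37 °C (A549/H1299 at 20 μM). Resazurin added to 0.2 mg/mL final for 16 h. Fluorescence read at ex 544 / em 595 nm; viability as % of untreated.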"}, "[2]": {"test_system": "Influenza A virus", "assay": "Antiviral activity against Influenza A virus (A/Puerto Rico/8/34(H1N1)) infected in Kunming mouse assessed as intact columnar epithelium in bronchiole without inflammatory cell infiltration at 10 mg/kg/day, po qd for 4 days by hematoxylin and eosin staining based assay", "type": "functional, organism-based", "conditions": "A/Puerto Rico/8/1934(H1N1)"}, "[3]": {"species": "Canis lupus familiaris", "assay": "(§2) Inhibition of NFkappaB activation-mediated viral endocytosis in MDCK cells infected with Influenza A virus (A/Puerto Rico/8/34(H1N1)) assessed as Akt phosphorylation level at 5 uM preincubated with virus for 1 hr followed by viral infection measured after 4 hrs by Western blot method relative to control (reference value: 1.4)", "type": "cell-based", "in_short": "(§3)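 PR8 (MOI 1.0) pretreated with compound 1 h at 37 °C, then MDCK cells were kept in infecting medium with 5 or 10 μM for 4 h; ribavirin 50 μg/mL as comparator. Lysates were immunoblotted for phospho-ERK1/2, p38, NF-κB or Akt, with β-actin/GAPDH loading controls and AP/NBT-BCIP detection. Densitometry was normalised to uninfected cells (= 1.0); n = 3.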"}, "[4]": {"test_system": "Vero", "assay": "Inhibition of Influenza A virus (A/Puerto Rico/8/34(H1N1)) hemagglutinin expressed in African green monkey Vero cells assessed as reduction in acid-induced syncytium formation treated at pH 5 for 10 mins measured after 2 hrs by Hema3Stat Pak-staining based microscopic analysis", "type": "cell-based", "conditions": "Influenza A virus (A/Puerto Rico/8/1934(H1N1))", "in_short": "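Vero cells transfected with PR8 HA plasmid. At 16 h HA was cleaved with 5 μg/mL TPCK-trypsin for 15 min at 37 °C. Cells were preincubated with compound 15 min at 37 °C, then held at pH 5.0 with compound for 10 min at 37 °C. After rinsing, cells were kept 2 h in 10% FBS medium, stained with Hema3Stat Pak and examined for syncytia by microscopy.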"}, "[5]": {"test_system": "Influenza A virus (A/Puerto Rico/8/1934(H1N1))", "assay": "Inhibition of Influenza A virus (A/Puerto Rico/8/34(H1N1)) neuraminidase using MUNANA as substrate preincubated for 30 mins followed by substrate addition measured after 30 mins by fluorescence assay relative to control", "in_short": "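Inactivated PR8 virus supernatant mixed with compound (10 μM) in 33 mM MES pH 3.5, 4 mM CaCl2 for 30 min at 37 °C. MUNANA (20 μM) was added for 30 min at 37 °C and the reaction stopped with glycine/ethanol pH 10.7. Fluorescence read at ex 360 / em 440 nm; zanamivir 10 μM as reference; n = 3.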"}, "[6]": {"species": "Canis lupus familiaris", "assay": "(§4) Inhibition of MAPK signaling-mediated nuclear import of viral RNP in MDCK cells infected with Influenza A virus (A/Puerto Rico/8/34(H1N1)) assessed as p38 phosphorylation at 5 uM preincubated with virus for 1 hr followed by viral infection after 4 hrs by Western blot method relative to control (reference value: 5.1)", "type": "cell-based", "in_short": "as §3"}, "[7]": {"assay": "Drug uptake in human A549 cell nucleus at 20 uM after 4 hrs by DAPI staining based confocal microscopic analysis", "type": "ADME", "conditions": "a549, 4 h", "in_short": "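A549 cells incubated with 20 μM compound 4 h at 37 °C, then fixed and DAPI-stained. Compound intrinsic fluorescence located by confocal microscopy.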"}, "[8]": {"assay": "Cytotoxicity against MDCK cells after 48 hrs by resazurin based fluorescence method", "type": "cell-based, Canis lupus familiaris", "conditions": "dog", "in_short": "as §1"}, "[9]": {"test_system": "Influenza A virus", "assay": "Antiviral activity against Influenza A virus (A/Puerto Rico/8/34(H1N1)) infected in MDCK cells assessed as virus yeild reduction at 10 uM preincubated with virus for 1 hr followed by viral infection for 1 hr measured at 24 hrs post infection by crystal violet staining based plaque assay", "type": "functional, cell-based", "conditions": "A/Puerto Rico/8/1934(H1N1)", "in_short": "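PR8 (MOI 1.0) preincubated with compound (2.5–10 μM) 1 h at 37 °C, then used to infect MDCK cells. After adsorption, medium with the same compound concentration was added. At 24 h p.i. supernatant virus titer was measured by plaque assay; n = 3.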"}, "[10]": {"assay": "Selectivity index, ratio of CC50 for MDCK cells to IC50 for Influenza A virus (A/Puerto Rico/8/34(H1N1)) infected in MDCK cells assessed as reduction in virus-induced cytopathic effect", "type": "toxicity, cell-based", "conditions": "dog, read-out: Ratio CC50/IC50"}, "[11]": {"species": "Canis lupus familiaris", "assay": "as §4, with “at 10” for “at 5”", "type": "cell-based", "in_short": "as §3"}, "[12]": {"test_system": "Influenza A virus", "assay": "Antiviral activity against Influenza A virus (A/Puerto Rico/8/34(H1N1)) infected in MDCK cells assessed as reduction in virus-induced cytopathic effect after 48 hrs by crystal violet staining based assay", "type": "functional, cell-based", "conditions": "A/Puerto Rico/8/1934(H1N1)", "in_short": "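MDCK cells infected with PR8 at MOI 0.1; compounds added in triplicate after inoculum removal. After 48 h cells were fixed with 4% formaldehyde and stained with 0.1% crystal violet. Dye was methanol-solubilised and read at 570 nm; IC50 was the concentration halving CPE.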"}, "[13]": {"test_system": "Influenza A virus", "assay": "Antiviral activity against Influenza A virus (A/Puerto Rico/8/34(H1N1)) infected in MDCK cells assessed as reduction in viral HA titer by measuring reduction in chicken RBC […] after 24 hrs by hemagglutination test", "type": "functional, cell-based", "conditions": "A/Puerto Rico/8/1934(H1N1)", "in_short": "(§5)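 MDCK cells infected at MOI 3.0 (single-cycle) with PR8, Cal09 or swine H3N2 Minnesota, then treated with compound for 24 h. Supernatant HA titers were read by 2-fold serial dilution with an equal volume of 1% chicken RBCs, 60 min at 4 °C. Expressed as percent of untreated-cell HA titer; IC50 derived; n = 4.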"}, "[14]": {"test_system": "Influenza A virus", "assay": "Antiviral activity against Influenza A virus (A/Puerto Rico/8/34(H1N1)) infected in MDCK cells assessed as virus yeild reduction at 10 uM treated during viral adsorption for 1 hr measured at 24 hrs post infection by crystal violet staining based plaque assay", "type": "functional, cell-based", "conditions": "A/Puerto Rico/8/1934(H1N1)", "in_short": "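Time-of-addition on MDCK cells, PR8 MOI 1.0, 10 μM compound. Three arms: cells pretreated before infection; compound present during adsorption 1 h at 4 °C; or compound added after removal of unadsorbed virus. Virus yield at 24 h p.i. by plaque assay; n = 3.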"}, "[15]": {"test_system": "Influenza A virus", "assay": "Antiviral activity against Influenza A virus H3N2 strain (A/swine/Minnesota/02719/2009) infected in MDCK cells assessed as reduction in viral HA titer by measuring reduction in chicken RBC […] after 24 hrs by hemagglutination test", "type": "functional, cell-based", "in_short": "as §5"}, "[16]": {"test_system": "Influenza A virus", "assay": "Antiviral activity against Influenza A virus (A/Puerto Rico/8/34(H1N1)) infected in Kunming mouse assessed as survival rate at 10 mg/kg/day, po qd for 7 days measured on day 14 post infection (reference value: 30%)", "type": "functional", "conditions": "A/Puerto Rico/8/1934(H1N1)"}, "[17]": {"species": "Canis lupus familiaris", "assay": "as §2, with “RNA synthesis” for “endocytosis”, “NF-kB” for “Akt”, “10” for “5”, “1.8)” for “1.4)”", "type": "cell-based", "in_short": "as §3"}},
  "note": "Active and inactive are the calls of the source. No cut-off for these calls is given here.",
  "data": [
    {"smiles": "O=C(Nc1ccccc1Nc1c2ccccc2nc2c1[nH]c1ccccc12)c1cccc(B(O)O)c1", "values": [
      {"measurement": "Activity", "setting": "[1]", "result": "Non-Toxic"},
      {"measurement": "Activity", "setting": "[2]", "result": "Active"},
      {"measurement": "fold change (FC)", "setting": "[3]", "result": 1.2},
      {"measurement": "inhibition", "setting": "[4]", "result": "inactive"},
      {"measurement": "inhibition", "setting": "[5]", "result": 72, "unit": "%"},
      {"measurement": "fold change (FC)", "setting": "[6]", "result": 3.3},
      {"measurement": "Drug uptake", "setting": "[7]", "result": "Not Active"},
      {"measurement": "CC50 at 48 h", "setting": "[8]", "result": 142, "unit": "µM"},
      {"measurement": "Activity", "setting": "[9]", "result": "Active"},
      {"measurement": "selectivity ratio", "setting": "[10]", "result": 27.9},
      {"measurement": "fold change (FC)", "setting": "[11]", "result": 2.5},
      {"measurement": "IC50", "setting": "[12]", "result": 5.1, "unit": "µM"},
      {"measurement": "Activity", "setting": "[13]", "result": "Dose-dependent effect"},
      {"measurement": "IC50", "setting": "[13]", "result": 2.5, "unit": "µM"},
      {"measurement": "Activity", "setting": "[14]", "result": "Active"},
      {"measurement": "Activity", "setting": "[15]", "result": "Dose-dependent effect"},
      {"measurement": "IC50", "setting": "[15]", "result": 3, "unit": "µM"},
      {"measurement": "survival at 10 mg/kg/day", "setting": "[16]", "result": 90, "unit": "%"},
      {"measurement": "fold change (FC)", "setting": "[17]", "result": 0.4}
    ]}
  ]
}
